ChEMBL document CHEMBL1130336, “Polyanion inhibitors of human immunodeficiency virus and other viruses. 6. Micelle-like anti-HIV polyanionic compounds based on a carbohydrate core” (J Med Chem, 1997)
pIC50: −log10 of the molar value.

Assays:
CEM-4 [1] = assay: Concentration required to reduce the viability of uninfected CEM-4 cells by 50%; format: functional; settings: Homo sapiens
Procedure, shortened: (§1)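 Cytotoxicity in uninfected CEM-4 or MT-4 cells, measured as inhibition of cell growth. The value is the concentration that lowers viability by 50%.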

CEM-4 [2] = assay: Inhibitory concentration required to inhibit HIV-induced cytopathicity in CEM-4 cells by 50%; format: functional, cell-based; settings: Homo sapiens
Procedure, shortened: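 CEM-4 cells infected with HIV-1 (strain HTLV-III_B/LAI). The end point is 50% inhibition of HIV-induced cytopathicity.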

E6SM [3] = assay: Concentration required to cause a microscopically detectable alteration of normal E6SM cell morphology; format: functional, cell-based; settings: Homo sapiens, read-out: IC50
Procedure, shortened: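 Minimum cytotoxic concentration, read microscopically as the level that causes a detectable alteration of normal cell morphology.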

E6SM [4] = assay: Concentration required to reduce herpes simplex virus-1TK( B2006) inducted cytopathicity by 50% (E6SM cells); format: functional, cell-based; settings: Homo sapiens
Procedure, shortened: (§2)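 Virus was added in the presence of compound, and the cells were incubated until cytopathic effect was scored. The value is the concentration that reduces virus-induced CPE by 50%.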

E6SM [5] = assay: Concentration required to reduce herpes simplex virus-1TK (F) inducted cytopathicity by 50% (E6SM cells); format: functional, cell-based; settings: Homo sapiens; procedure, shortened: as §2
E6SM [6] = assay: Concentration required to reduce herpes simplex virus-1TK (KOS) inducted cytopathicity by 50% (E6SM cells); format: functional, cell-based; settings: Homo sapiens; procedure, shortened: as §2
E6SM [7] = assay: Concentration required to reduce herpes simplex virus-1TK (McIntyre) inducted cytopathicity by 50% (E6SM cells); format: functional, cell-based; settings: Homo sapiens; procedure, shortened: as §2
E6SM [8] = assay: Concentration required to reduce herpes simplex virus-1TK (VMW1837) inducted cytopathicity by 50% (E6SM cells); format: functional, cell-based; settings: Homo sapiens; procedure, shortened: as §2
E6SM [9] = assay: Concentration required to reduce herpes simplex virus-2(196) inducted cytopathicity by 50% (E6SM cells); format: functional, cell-based; settings: Homo sapiens; procedure, shortened: as §2
E6SM [10] = assay: Concentration required to reduce herpes simplex virus-2(G) inducted cytopathicity by 50% (E6SM cells); format: functional, cell-based; settings: Homo sapiens; procedure, shortened: as §2
Vaccinia virus = assay: Concentration required to reduce vaccinia virus-inducted cytopathicity by 50% (E6SM cells); format: functional, organism-based, Orthopoxvirus vaccinia
[11] = tested on: Human immunodeficiency virus 1; assay: Concentration required to inhibit by 50% human immunodeficiency virus-1 induced syncytium formation upon coculturing persistently HIV-infected HUT-78 cells with MOLT-4 cells; format: functional, organism-based; settings: Human immunodeficiency virus 1, MOLT-4
Procedure, shortened: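 MOLT-4 (clone 8) cells at 1 × 10^6 cells/mL, cocultured with an equal number of persistently infected HUT-78/HIV-1 or HUT-78/HIV-2 cells across a range of compound concentrations. Giant cells were counted under the microscope after 24 h of cocultivation. The value is the concentration giving 50% inhibition of syncytium formation.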

HEL [12] = assay: Concentration required to inhibit HEL cell growth by 50%; format: functional, cell-based; settings: Homo sapiens
HEL [13] = assay: Concentration required to reduce human cytomegalo virus(AD-169) inducted cytopathicity by 50% (HEL cells); format: functional, cell-based; procedure, shortened: as §2
HEL [14] = assay: Concentration required to reduce human cytomegalo virus(Davis) inducted cytopathicity by 50% (HEL cells); format: functional, cell-based; procedure, shortened: as §2
HeLa [15] = assay: Concentration required to reduce Coxsackie virus-inducted cytopathicity by 50% (HeLa cells); format: functional, cell-based; settings: Homo sapiens
HeLa [16] = assay: Concentration required to reduce polio-1 virus-inducted cytopathicity by 50% (HeLa cells); format: functional, cell-based; settings: Homo sapiens
HeLa [17] = assay: Concentration required to reduce vesicular stomatitis virus-inducted cytopathicity by 50% (HeLa cells); format: functional, cell-based; settings: Homo sapiens
MT4 [18] = assay: Concentration required to reduce the viability of uninfected MT-4 cells by 50%; format: functional; settings: Homo sapiens; procedure, shortened: as §1
MT4 [19] = assay: Concentration required to inhibit human immunodeficiency virus-2 induced cytopathicity in MT-4 cells by 50%; format: functional, cell-based
Procedure, shortened: (§3)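 MT-4 cells infected with HIV-1 (strain HTLV-III_B/LAI) or HIV-2 (strain LAV_ROD). The end point is 50% inhibition of virus-induced cytopathicity.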

Vero [20] = assay: Concentration required to cause a microscopically detectable alteration of normal Vero cell morphology; format: functional, cell-based; settings: Chlorocebus sabaeus
Vero [21] = assay: Concentration required to reduce Coxsackie virus-inducted cytopathicity by 50% (Vero cells); format: functional, cell-based; settings: Chlorocebus sabaeus
Vero [22] = assay: Concentration required to reduce Junin virus-inducted cytopathicity by 50% (Vero cells); format: functional, cell-based; settings: Chlorocebus sabaeus
Vero [23] = assay: Concentration required to reduce forest virus-inducted cytopathicity by 50% (Vero cells); format: functional, cell-based; settings: Chlorocebus sabaeus
Vero [24] = assay: Concentration required to reduce Tacaribe virus-inducted cytopathicity by 50% (Vero cells); format: functional, cell-based; settings: Chlorocebus sabaeus
Vero [25] = assay: Concentration required to reduce parainfluenza-3 virus-inducted cytopathicity by 50% (Vero cells); format: functional, cell-based; settings: Chlorocebus sabaeus
Vero [26] = assay: Concentration required to reduce reovirus-1 inducted cytopathicity by 50% (Vero cells); format: functional, cell-based; settings: Chlorocebus sabaeus
Vero [27] = assay: Concentration required to reduce sindbis virus-inducted cytopathicity by 50% (Vero cells); format: functional, cell-based; settings: Chlorocebus sabaeus
MT4 [28] = assay: Concentration required to inhibit human immunodeficiency virus-1 induced cytopathicity in MT-4 cells by 50%; format: functional, cell-based; procedure, shortened: as §3
E6SM [29] = assay: Concentration required to reduce herpes simplex virus-2(Lyons) inducted cytopathicity by 50% (E6SM cells); format: functional, cell-based; settings: Homo sapiens; procedure, shortened: as §2
HeLa [30] = assay: Concentration required to cause a microscopically detectable alteration of normal Hela cell morphology; format: functional, cell-based; settings: Homo sapiens
[31] = tested on: Human immunodeficiency virus 2; assay: Concentration required to inhibit by 50% human immunodeficiency virus-2 induced syncytium formation upon coculturing persistently HIV-infected HUT-78 cells with MOLT-4 cells; settings: HUT-78, MOLT-4

Compound | minimum cytotoxic concentration (E6SM [3]) [µM] | pIC50 (E6SM [4]) | pIC50 (E6SM [6]) | pIC50 (E6SM [8]) | pIC50 (E6SM [10]) | pIC50 [11] | pIC50 (HEL [12]) | pIC50 (HEL [13]) | pIC50 (HEL [14]) | pIC50 (HeLa [15]) | pIC50 (HeLa [17]) | CC50 (MT4 [18]) [µM] | pIC50 (MT4 [19]) | pIC50 (Vero [20]) | pIC50 (Vero [21]) | pIC50 (Vero [22]) | pIC50 (Vero [24]) | pIC50 (Vero [25]) | pIC50 (Vero [26]) | pIC50 (Vero [27]) | other results
O=C(O)CC(SCCCOC[C@H]1O[C@@H](OCCCSC(CC(=O)O)C(=O)O)[C@H](OCCCSC(CC(=O)O)C(=O)O)[C@@H](OCCCSC(CC(=O)O)C(=O)O)[C@@H]1OCCCSC(CC(=O)O)C(=O)O)C(=O)O (stereo partly specified) | > 296 | < 3.53 | < 3.53 | < 3.53 | < 3.53 | < 3.73 | < 4.43 | < 4.43 | < 4.43 | < 3.83 | < 3.83 | > 185 | < 3.73 | < 3.83 | < 3.83 | < 4.43 | < 4.43 | < 3.83 | < 3.83 | < 3.83 | CC50 (CEM-4 [1]): > 74 µM; pIC50 (CEM-4 [2]): < 4.13; pIC50 (E6SM [5]): < 3.53; pIC50 (E6SM [7]): < 3.53; pIC50 (E6SM [9]): < 3.53; pIC50 (Vaccinia virus; Orthopoxvirus vaccinia, E6SM): < 3.53; pIC50 (HeLa [16]): < 3.83; pIC50 (Vero [23]): < 3.83; pIC50 (MT4 [28]): 4.07; pIC50 (E6SM [29]): < 3.53
O=S(=O)(O)CCSCCCOC[C@H]1O[C@@H](OCCCSCCS(=O)(=O)O)[C@H](OCCCSCCS(=O)(=O)O)[C@@H](OCCCSCCS(=O)(=O)O)[C@@H]1OCCCSCCS(=O)(=O)O | > 333 | < 3.48 | < 3.48 | < 3.48 | < 3.48 | < 3.68 | < 4.38 | < 4.38 | < 3.48 | < 3.78 | < 3.78 | > 208 | < 3.68 | < 3.78 | < 3.78 | < 4.38 | < 4.38 | < 3.78 | < 3.78 | < 3.78 | CC50 (CEM-4 [1]): > 83.3 µM; pIC50 (CEM-4 [2]): < 4.08; pIC50 (E6SM [5]): < 3.48; pIC50 (E6SM [7]): < 3.48; pIC50 (E6SM [9]): < 3.48; pIC50 (Vaccinia virus; e6sm): < 3.78; pIC50 (HeLa [30]): < 3.78; pIC50 (HeLa [16]): < 3.78; pIC50 (Vero [23]): < 3.78; pIC50 (E6SM [29]): < 4.38; pIC50 [31]: < 3.68
O=C(O)CC(SCCCOC[C@H]1O[C@@H](O[C@H]2[C@H](OCCCSC(CC(=O)O)C(=O)O)[C@@H](OCCCSC(CC(=O)O)C(=O)O)C(OCCCSC(CC(=O)O)C(=O)O)O[C@@H]2COCCCSC(CC(=O)O)C(=O)O)[C@H](OCCCSC(CC(=O)O)C(=O)O)[C@@H](OCCCSC(CC(=O)O)C(=O)O)[C@@H]1OCCCSC(CC(=O)O)C(=O)O)C(=O)O (stereo partly specified) | > 181 | 4.35 | < 3.74 | < 3.74 | < 4.35 | 5.74 | < 4.66 | 5.85 | 6.40 | < 3.74 | < 3.74 | > 56.4 | 5.38 | < 3.74 | < 3.74 | < 4.66 | < 4.66 | < 3.74 | < 3.74 | < 3.74 | pIC50 (Vaccinia virus; Orthopoxvirus vaccinia, E6SM): < 3.74; pIC50 (HeLa [30]): < 3.74; pIC50 (MT4 [28]): 7.40; pIC50 [31]: 4.27
O=C(O)CCSCCCOC[C@H]1O[C@@H](OCCCSCCC(=O)O)[C@H](OCCCSCCC(=O)O)[C@@H](OCCCSCCC(=O)O)[C@@H]1OCCCSCCC(=O)O |  |  |  |  |  |  |  |  |  |  |  |  |  |  |  |  |  |  |  |  | CC50 (CEM-4 [1]): > 98 µM; pIC50 (CEM-4 [2]): < 4.01
O=C(O)CC(SCCCOC[C@H]1O[C@@H](O[C@H]2[C@H](OCCCSC(CC(=O)O)C(=O)O)[C@@H](OCCCSC(CC(=O)O)C(=O)O)[C@@H](OCCCSC(CC(=O)O)C(=O)O)O[C@@H]2COCCCSC(CC(=O)O)C(=O)O)[C@H](OCCCSC(CC(=O)O)C(=O)O)[C@@H](OCCCSC(CC(=O)O)C(=O)O)[C@@H]1OCCCSC(CC(=O)O)C(=O)O)C(=O)O (stereo partly specified) | > 181 | 4.17 | 3.87 | < 3.74 | 3.87 | 5.44 | < 4.66 | 5.20 | 5.44 | < 3.74 | < 3.74 | > 56.4 | 5.35 | < 3.74 | < 3.74 | < 4.66 | < 4.66 | < 3.74 | < 3.74 | < 3.74 | pIC50 (Vaccinia virus; Orthopoxvirus vaccinia, E6SM): < 3.74; pIC50 (HeLa [30]): < 3.74; pIC50 (MT4 [28]): 6.43; pIC50 [31]: 4.27
